High-throughput results as filed in PubChem BioAssay.
V1R ag counter: V1a receptor agonism, counter-screen for OXTR agonists; CHO-V1R cells, Fluo-8 calcium fluorescence, agonist mode; 0% DMSO, 100% 3 nM vasopressin; activation, % at 3 µM; 320,000 tested, 0.25% active; AID 2797;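 active = activation above the mean activation of all tested compounds plus 3 SD, per screening run, cut at about 20% in these data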;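 also: signal is peak over basal fluorescence ratio across a 100 second FLIPR read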
OXTR ag: human OXTR agonism. activation, % at 3 µM. CHO-OTR cells, Fluo-8 calcium fluorescence; normalized: DMSO 0%, oxytocin 100%. P30559. 320,000 tested, 0.32% active;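 active = activation above the mean of all tested compounds plus 3 SD, cutoff set per screening run, cut at about 20% in these data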;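 also: peak over basal fluorescence ratio from a 100 s FLIPR kinetic read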
zfTRPN1 agonist: activates the zebrafish TRPN1 channel | HEK293 zebrafish TRPN1-YFP, Fluo-8 calcium fluorescence; 100% = response to 87 µM carbachol | activation, % at 3 µM | 220,000 tested, 0.18% active | AID 1424;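 active = activation above its plate's cutoff, the mean activation of test wells on that plate plus 3 SD, cut at about 19% in these data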;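 also: 0% = DMSO alone and 100% = 87 µM carbachol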
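Material – zebrafish TRPN1-YFP in HEK293 cells · Doses – 3 µM single point · Schedule – dye 1 h 37 °C plus 30 min RT · Signal – Fluo-8 calcium fluorescence, excitation 470-495 nm, emission 515-575 nm · Read-out – % activation versus carbachol response · Control set – carbachol high, DMSO low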
TRPML3 ag: agonists of human TRPML3 channel. Q8TDD5. HEK293 TRPML3-YFP, Fluo-8 calcium fluorescence; 100% = the carbachol control signal. activation, % at 3 µM. 220,000 tested, 0.29% active;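 active = activation above its plate's cutoff, the mean activation of the plate's test wells plus 3 SD, cut at about 12% in these data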;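 also: 0% = DMSO only wells and 100% = carbachol wells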
Target sequence (Q8TDD5 whole entry, looked up): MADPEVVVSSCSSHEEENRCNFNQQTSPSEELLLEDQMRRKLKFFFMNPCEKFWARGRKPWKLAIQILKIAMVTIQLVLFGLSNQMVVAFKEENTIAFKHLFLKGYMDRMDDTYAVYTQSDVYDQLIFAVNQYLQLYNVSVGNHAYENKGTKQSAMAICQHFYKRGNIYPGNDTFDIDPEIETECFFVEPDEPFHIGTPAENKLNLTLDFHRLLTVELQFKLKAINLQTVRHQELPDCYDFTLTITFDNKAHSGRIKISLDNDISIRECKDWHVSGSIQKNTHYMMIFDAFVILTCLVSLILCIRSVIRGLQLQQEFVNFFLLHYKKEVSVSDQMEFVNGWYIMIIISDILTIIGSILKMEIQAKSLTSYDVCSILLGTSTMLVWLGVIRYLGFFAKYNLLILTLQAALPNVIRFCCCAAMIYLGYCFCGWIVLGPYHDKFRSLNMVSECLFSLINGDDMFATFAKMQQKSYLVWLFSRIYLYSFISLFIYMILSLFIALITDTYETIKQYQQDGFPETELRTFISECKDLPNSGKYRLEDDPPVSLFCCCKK
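Material: TRPML3-YFP stable HEK293 cells | Dosing: One concentration, 3 µM nominal, 0.3% DMSO | Timing: 125 s total fluorescence read per well | Technique: Fluo-8 calcium dye fluorescence, ex 470-495, em 515-575 nm | Measure: Percent activation from peak-to-basal fluorescence ratio, scaled between DMSO and carbachol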
OXTR potentiator: human OXTR potentiation. CHO-OTR cells, Fluo-8 calcium fluorescence, potentiator mode; 0% = oxytocin EC15, 100% = EC100. activation, % at 3 µM. 320,000 tested, 0.061% active. AID 2445;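 active = activation above that plate's cutoff, the mean activation of tested compounds plus 3 SD, cut at about 6.6% in these data, passing the limit was not always enough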;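 also: 100% uses oxytocin at 75 nM as the full agonist control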
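test system = CHO-OTR cells, human receptor | compound = single-point 3.0 µM | schedule = 6 min compound pre-incubation at room temperature, 100 s kinetic read | signal = Fluo-8 no-wash calcium dye fluorescence, excitation 470-495 nm, emission 515-575 nm | repeats = single well per compound, singlicate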
TRPN1 ag 2: activates zebrafish TRPN1, counter-screen for TRPML3 agonists; shares compounds with TRPML3 ag; HEK293 zebrafish TRPN1-YFP, Fluo-8 calcium fluorescence; scaled: carbachol wells 100%, DMSO wells 0%; activation, % at 3 µM; 310 tested, 10% active; AID 1525;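 active = mean activation over replicates above a set limit taken from the earlier TRPN1 channel primary screen, cut at about 19% in these data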;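 also: 100% = carbachol and 0% = 0.3% DMSO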
TRPML3 ag conf: confirmation of human TRPML3 channel agonists. shares compounds with TRPML3 ag. HEK293 TRPML3-YFP, Fluo-8 calcium fluorescence; 100% set by carbachol, 0% by DMSO. 310 tested, 80% active. AID 1526. activation, % at 3 µM;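 active = activation above a set limit derived from the earlier primary screen, cut at about 12% in these data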
* hit, by the source's call; . = no result given. This is a sample that favours compounds with a hit; in the whole collection about 0.55% have one here.

SMILES	V1R ag counter	OXTR ag	zfTRPN1 agonist	TRPML3 ag	OXTR potentiator	TRPN1 ag 2	TRPML3 ag conf
Cc1ccc(Cc2cnc(NC(=O)c3ccco3)s2)cc1	1	-1	-1	0	-6	.	.
COc1ccccc1N1CCN(C(=O)C2CCCCN2S(=O)(=O)c2ccc(C)cc2)CC1 (configuration not stated)	1	-2	1	14*	-6	0	11
COc1cc(/C=C2/SC(=Nc3ccc(O)cc3)NC2=O)ccc1O	2	2	2	2	-10	.	.
COc1ccccc1N1CCN(C(=O)C2CCCN(S(=O)(=O)c3ccc(C)cc3)C2)CC1 (configuration not stated)	9	7	.	.	-4	.	.
Cc1ccc(-n2nc3c(Cl)nnc(C)c3c2C)cc1	0	-3	-2	13*	-2	-2	0
Cc1ccc(S(=O)(=O)N2CCCCCC2)cc1[N+](=O)[O-]	-2	-3	-1	12*	-6	-1	19*
COc1cc(C)nc(N(C)S(=O)(=O)c2ccccc2Cl)n1	1	0	3	28*	-1	4	67*
CCCOc1ccc(C(=O)CCC(=O)OCC(=O)Nc2cc(C)on2)cc1	.	.	-1	0	.	.	.
CCCS(=O)(=O)N1CCCC(C(=O)c2ccccc2OC)C1 (configuration not stated)	0	-1	-2	0	-4	.	.
CN(CCCNC(=O)CCc1cn(C)c2ccccc12)C1CCCCC1	1	0	.	.	-5	.	.
Cc1ccc(NC(=O)/C(C#N)=N/Nc2ccc(C(=O)O)cc2)c(C)c1	1	-1	2	0	7	.	.
CN(CC(=O)Nc1ccc(F)cc1)C(=O)COc1ccccc1Cc1ccccc1	0	1	.	.	-15	.	.
C=CCOc1ccc2c(c1)c(S(=O)(=O)c1ccc(C)cc1)cn2COC	1	1	1	127*	2	0	139*
CC(C)C1CCC(C(=O)N[C@H](Cc2ccccc2)C(=O)O)CC1 (some centres not stated)	0	0	0	1	-4	.	.
O=C1c2ccccc2CCCC12N=NCC2c1cccc2ccccc12 (configuration not stated)	-1	1	-2	56*	-9	-2	67*
CN(CCOc1ccccc1)c1ccc(S(=O)(=O)N2CCCCC2)cn1	-1	-2	0	26*	-8	0	52*
Cc1cc(C)c(C(=O)c2ccc(C(=O)N(C(C)C)C(C)C)cc2)c(C)c1	-2	-2	-2	18*	-7	4	74*
COC(=O)c1cc(S(=O)(=O)Nc2ccc(C)cn2)c[nH]1	1	1	.	.	-1	.	.
COc1ccc(C2C=C(c3ccc(Br)s3)Nc3ncnn32)cc1OC (configuration not stated)	17	23*	4	2	-23	.	.
O=C(c1ccccc1)c1ccc(O)cc1O	30*	24*	18	18*	-7	11	8
CCN(C(=O)c1cnc(OC)cc1C(F)(F)F)c1ccc(Cl)cc1Cl	-1	-4	1	39*	-13	18	47*
COc1cc2oc3ccccc3c2cc1N(CC(=O)N1CCCCC1)S(=O)(=O)c1ccc(C)cc1	2	-2	16	179*	-9	48*	147*
Cc1ccc(NC(=O)CCc2ccccc2)cc1S(=O)(=O)N1CCOCC1	1	2	.	.	-4	.	.
Cc1ccc(NC(=O)CSC2=C(C#N)C(c3ccco3)CC(=O)N2)cc1 (configuration not stated)	2	1	2	1	-14	.	.
COc1ccc(S(=O)(=O)N2CCCC2)cc1Br	0	1	.	.	0	.	.
CCc1nc2c(c(=O)c3ccccc3n2C)c(=O)n1C1CCCCCC1	88*	47*	19*	18*	-18	.	.
